From ChEMBL document CHEMBL1143373, “Novel 6-methanesulfonamide-3,4-methylenedioxyphenyl-N-acylhydrazones: orally effective anti-inflammatory drug candidates” (Bioorg Med Chem, 2009)
Calls of active or inactive are those of the source.

Legend:
[1] = system: Rattus norvegicus; assay: Antiinflammatory activity in Wistar rat assessed as inhibition of carrageenan-induced paw edema volume at 300 umol/kg, po administered 1 hrs prior to carrageenan challenge measured after 3 hrs; assay type: functional; design: scale not given: the % may be the effect or the level left
Method in brief: (§1)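 Fasted Wistar rats of both sexes (150–200 g), given compound orally as a suspension in 5% arabic gum in saline. One hour later, 1% carrageenan (1 mg/paw) injected subplantar into one hind paw, saline into the other. Volumes measured by glass plethysmometer at 3 h. Edema taken as the carrageenan-minus-saline paw difference, expressed as % inhibition vs vehicle. n = 8–10.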

[2] = biological target: Prostaglandin G/H synthase 1 (Homo sapiens, UniProt P23219); assay: Inhibition of COX1 in human whole blood assessed as TXB2 production by enzyme immunoassay; assay type: tissue-based
[3] = system: Rattus norvegicus; assay: Antiinflammatory activity against arachidonic acid-induced ear edema in Wistar rat; assay type: functional, organism-based
[4] = system: Mus musculus; assay: Antinociceptive activity against formalin-induced pain in mouse assessed as inhibition of paw licking response during inflammatory phase at 300 umol/kg, po measured 15 to 30 mins after formalin injection; assay type: functional; design: scale not given: the % may be the effect or the level left
Method in brief: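 Mice received 20 µL of 2.5% formalin subplantar in the hind paw. The inflammatory (second) phase was recorded 15–30 min after injection.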

[5] = system: Rattus norvegicus; assay: Antihyperalgesic activity in Wistar rat assessed as inhibition of carrageenan-induced thermal hyperalgesia at 300 umol/kg, po by hotplate test; assay type: functional, organism-based
Method in brief: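 Fasted Wistar rats of both sexes (150–200 g), dosed orally with 300 µmol/kg as a suspension in 5% arabic gum in saline (vehicle controls). Carrageenan 1% (1 mg/paw) injected subplantar 1 h later. Hot plate held at 51 °C, cut-off 20 s. Left hind paw withdrawal latency read at 0, 30, 60, 120, 180 and 240 min post-challenge. Hyperalgesia taken as the latency drop from time 0. n = 8 per group.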

[6] = system: Mus musculus; assay: Antinociceptive activity in mouse assessed as inhibition of acetic acid-induced constrictions at 300 umol/kg, po; assay type: functional; design: scale not given: the % may be the effect or the level left
[7] = system: Rattus norvegicus; assay: Antiinflammatory activity in po dosed Wistar rat assessed as inhibition of carrageenan-induced paw edema volume administered 1 hrs prior to carrageenan challenge measured after 3 hrs; assay type: functional; method in brief: as §1
[8] = biological target: T1, Prostaglandin G/H synthase 2 (Homo sapiens, UniProt P35354); assay: Inhibition of COX2 in LPS-stimulated human whole blood assessed as TXB2 production by enzyme immunoassay; assay type: tissue-based
T1 sequence (P35354 whole entry): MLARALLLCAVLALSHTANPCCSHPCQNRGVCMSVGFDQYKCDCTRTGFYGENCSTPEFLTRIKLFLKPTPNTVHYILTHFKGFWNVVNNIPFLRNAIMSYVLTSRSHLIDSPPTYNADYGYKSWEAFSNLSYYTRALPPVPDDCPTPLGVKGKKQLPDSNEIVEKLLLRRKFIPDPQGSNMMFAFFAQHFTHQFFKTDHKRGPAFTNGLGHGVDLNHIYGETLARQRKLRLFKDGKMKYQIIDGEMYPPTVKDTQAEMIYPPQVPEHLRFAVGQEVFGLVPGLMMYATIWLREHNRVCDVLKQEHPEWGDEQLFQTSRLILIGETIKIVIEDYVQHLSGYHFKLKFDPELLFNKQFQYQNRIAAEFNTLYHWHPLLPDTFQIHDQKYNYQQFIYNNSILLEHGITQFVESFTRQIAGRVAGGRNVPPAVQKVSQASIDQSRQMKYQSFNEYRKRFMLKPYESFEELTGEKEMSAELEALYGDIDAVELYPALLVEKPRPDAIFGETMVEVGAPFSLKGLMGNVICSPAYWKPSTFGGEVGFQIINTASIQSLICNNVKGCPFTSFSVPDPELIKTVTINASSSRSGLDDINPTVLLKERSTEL

Chain of Prostaglandin G/H synthase 1 (P23219 whole entry): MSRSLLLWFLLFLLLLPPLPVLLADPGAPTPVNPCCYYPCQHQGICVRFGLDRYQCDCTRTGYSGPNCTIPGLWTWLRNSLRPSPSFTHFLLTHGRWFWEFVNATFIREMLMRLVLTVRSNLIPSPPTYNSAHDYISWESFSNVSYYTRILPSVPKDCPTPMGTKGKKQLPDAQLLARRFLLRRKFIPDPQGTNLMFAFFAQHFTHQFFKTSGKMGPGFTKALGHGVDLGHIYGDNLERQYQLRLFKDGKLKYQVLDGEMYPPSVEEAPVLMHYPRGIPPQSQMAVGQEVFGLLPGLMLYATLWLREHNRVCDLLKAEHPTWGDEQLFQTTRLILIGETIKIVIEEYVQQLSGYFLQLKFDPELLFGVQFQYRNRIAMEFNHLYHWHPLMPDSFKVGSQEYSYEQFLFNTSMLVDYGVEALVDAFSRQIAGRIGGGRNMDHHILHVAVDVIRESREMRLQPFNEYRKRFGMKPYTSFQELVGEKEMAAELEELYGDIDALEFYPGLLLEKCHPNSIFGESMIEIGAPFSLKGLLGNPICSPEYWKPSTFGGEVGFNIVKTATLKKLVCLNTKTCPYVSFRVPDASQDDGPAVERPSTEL

For O=C(N/N=C/c1cccs1)c1ccc2c(c1)OCO2, the Activity [1] was 29.7%.

With CS(=O)(=O)Nc1cc2c(cc1C(=O)N/N=C/c1ccccc1)OCO2 the IC50 [2] was 4.1 µM, the Activity [3] was “Active” and the Activity [4] was 48.7%. For the same molecule, the Activity [1] was 59.6%, the Activity [5] was “Active” and the Activity [6] was 70%. The ED50 [7] was 97.8 µmol/kg and the IC50 [8] was 10.2 µM.

CS(=O)(=O)Nc1cc2c(cc1C(=O)N/N=C/c1cccs1)OCO2 was tested, and the Activity [1] was 36%.

Molecule CS(=O)(=O)Nc1cc2c(cc1C(=O)N/N=C/c1ccco1)OCO2 has an Activity [1] of 37.9%.

Work on CS(=O)(=O)Nc1ccc([N+](=O)[O-])cc1Oc1ccccc1 [NIMESULIDE] yielded an Activity [4] of 58.5% and an Activity [1] of 57.5%.
